Screens (PubChem)
MC4R antagonist: MC4R antagonists of cAMP signaling, primary screen, cell-based, TR-FRET, antagonist arm of biased-ligand search; Melanocortin receptor 4 (Homo sapiens), P32245; MC4R-expressing cells, MTII-stimulated cAMP, LANCE TR-FRET; inhibition, % at 6.5 µM; 360,000 tested, 0.48% active;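 active means inhibition above its plate's cutoff, the mean of tested wells on that plate plus 3 SD, cut at about 29% in these data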;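 further: 0% = Melanotan II alone and 100% = Melanotan II plus saturating MCL0020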
Target sequence (P32245 whole entry, looked up): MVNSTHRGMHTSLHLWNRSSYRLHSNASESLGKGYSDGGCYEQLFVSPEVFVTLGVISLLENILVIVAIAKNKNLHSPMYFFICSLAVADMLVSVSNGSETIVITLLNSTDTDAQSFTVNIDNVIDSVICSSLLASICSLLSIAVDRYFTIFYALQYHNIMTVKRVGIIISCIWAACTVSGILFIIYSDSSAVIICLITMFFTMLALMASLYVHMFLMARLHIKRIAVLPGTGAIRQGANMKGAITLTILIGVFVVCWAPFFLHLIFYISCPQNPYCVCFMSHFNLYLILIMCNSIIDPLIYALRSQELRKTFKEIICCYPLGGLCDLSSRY
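Material – human MC4R-expressing U2OS cells · Repeats – no replicates · Detection – TR-FRET with Eu-cAMP and labeled anti-cAMP, 671 nm · Times – compound 30 min, challenge 1 h, detection 1 h · Compound – single nominal compound dose of 6.5 µM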
GAA850 FXN act: FXN promoter activators, primary screen, cell-based, luciferase luminescence, HEK293 lucGAA850 | AID 540364, 2011 | activation, % at 6 µM | 360,000 tested, 0.56% active | HEK293 lucGAA850 FXN promoter luciferase reporter, 24 h; percent of 10 µM SAHA response;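 active means activation above the average of all compounds screened plus 3 SD, cutoff fixed separately per campaign, cut at about 7.5% in these data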;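 further: 0% = DMSO wells and 100% = 10 µM SAHA wells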
MC4R ag barr: MC4R agonists recruiting beta-arrestin, primary screen, cell-based, luminescence, agonist arm of biased-ligand search | U2OS MC4R beta-arrestin complementation; percent of melanotan II response, DMSO zero | activation, % at 8.9 µM | 360,000 tested, 0.98% active | AID 540308, 2011;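 active means activation above a per-plate cutoff, the mean activation of sample wells on that plate plus 3 SD, cut at about 8% in these data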
AHR act: AHR activators, primary screen, cell-based, luminescence, luciferase reporter, human; AHR-responsive luciferase reporter cells; AID 2796, 2010; 320,000 tested, 2.5% active; Aryl hydrocarbon receptor (Homo sapiens), P35869; activation, % at 5 µM; in the data active means activation above about 47%;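 further: 0% = vehicle wells and 100% = reference agonist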
m5-HT2A agonist: mouse Htr2a agonists via beta-arrestin recruitment, primary screen, cell-based, luminescence; 5-hydroxytryptamine receptor 2A (Mus musculus), P35363; CHO-K1 mHTR2A beta-arrestin complementation; percent of 30 µM serotonin response; activation, % at 7.6 µM; 360,000 tested, 0.66% active; AID 624169, 2012;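 active means activation above a run cutoff, the mean activation of all tested compounds plus 3 SD, cut at about 14% in these data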;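 further: 0% = plate median of compound wells and 100% = 30 µM serotonin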
AHR act cf: AHR activators, confirmation, cell-based, luminescence, luciferase reporter, human | shares compounds with AHR act | human cells, AHR-responsive luciferase reporter | activation, % at 9 µM | 2,300 tested, 87% active | AID 2845, 2010; in the data active means activation above about 49%;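 further: HepG2 hepatoma cells carrying a DRE-driven firefly luciferase reporter; 0% = vehicle wells and 100% = reference agonist wells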
PXR counter: human PXR activators, counter-screen for AHR activator project, cell-based, luciferase luminescence; shares compounds with AHR act; cell-based PXR reporter; activation, % at 11.6 µM; 2,300 tested, 88% active; in the data active means activation above about 11%;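 further: human hepatoma DPX-2 cells expressing full-length human PXR; 0% = DMSO and 100% = reference agonist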
* marks the source's active call; other numbers are inactive results; . = not tested or not shown. In the library only some 4.7% were active in any assay of this set; here they are far more common.

SMILES	MC4R antagonist	GAA850 FXN act	MC4R ag barr	AHR act	m5-HT2A agonist	AHR act cf	PXR counter
Cc1ccc([N+](=O)[O-])cc1NC(=O)c1ccc2c(c1)OCO2	9.5	0.1	-2.9	115.2*	0.8	99.7*	25.4*
CCOc1ccc(N=C(NN)c2ccc3ccccc3n2)cc1	17.2	-10.1	-0.8	108.4*	-1.6	110.0*	18.6*
COc1ccc(C(C)=O)cc1CSc1nc2ccccc2c(=O)n1-c1cccc(C)c1	9.5	-0.1	-1.0	2.0	4.2	.	.
COc1ccccc1C(=O)C1CCCN(C(=O)c2ccco2)C1 (stereo not given)	-1.6	1.3	-0.7	-1.2	6.2	.	.
CNC(=S)Nc1cc2oc3ccccc3c2cc1OC	3.9	1.7	-2.9	.	8.2	.	.
O=C1C(=Cc2ccco2)CCC1=Cc1ccco1	1.9	3.4	-3.1	.	1.2	.	.
O=C(Nc1cc([N+](=O)[O-])ccc1Cl)c1ccc2c(c1)OCO2	5.3	1.9	-0.2	105.5*	3.2	100.5*	23.2*
Cc1csc(NC(=O)CSc2nnc(-c3ccco3)n2C)n1	0.2	0.2	0.7	3.1	8.2	.	.
Nc1nc2ccc(Cl)cc2c2nc(-c3ccco3)nn12	.	.	.	107.4*	.	247.9*	33.8*
CCOc1ccc(-c2cccc(NS(=O)(=O)c3cccc([N+](=O)[O-])c3)c2)nn1	18.8	-2.1	-0.1	.	1.1	.	.
COc1cc2c(cc1NC(=O)/C=C/c1ccccc1)oc1ccccc12	-5.2	0.4	0.3	-1.0	-1.7	.	.
O=C(Nc1ccc(-c2nc3ccccc3s2)c(O)c1)C1=COCCO1	6.6	3.5	2.5	8.3	1.5	.	.
O=C1c2cccc3cccc(c23)C(=O)N1Cc1ccccn1	0.6	6.2	-3.4	.	-7.2	.	.
Nc1nnnn1/N=C/c1cc(Cl)cc(Cl)c1OCc1ccc(Cl)cc1Cl	7.6	-0.6	-1.9	14.1	-3.8	.	.
CCC(C)OC(=O)c1[nH]c2c(c1C)C(=O)CC(c1ccc(N(C)C)cc1)C2 (stereo not given)	20.5	2.1	-1.6	82.5*	4.2	35.4	70.4*
CCOC(=O)C1CCN(S(=O)(=O)c2ccc3c4c(cccc24)C(=O)N3CC)CC1	1.8	-0.6	0.1	-1.0	1.8	.	.
C=CCn1c(SCC(=O)Nc2ccc(F)cc2F)nc2c([nH]c3ccccc32)c1=O	-8.7	2.0	-1.4	28.2	-1.2	.	.
Cc1cccc(-c2nnc(NC(=O)c3ccco3)s2)c1	-0.7	4.2	-1.2	164.1*	1.9	129.0*	53.7*
CCCCc1nnc(NC(=O)COC)s1	25.2	0.0	1.1	-1.8	1.9	.	.
CC(C)[C@H](NC(=O)c1c(F)cccc1F)C(=O)OCC(=O)NNC(=O)c1ccccc1	2.2	0.8	-0.3	.	-4.7	.	.
O=C(Nc1ccc2c(c1)CCC2)c1ccc(Br)o1	2.5	4.2	0.6	24.5	2.2	.	.
Clc1cccc(-c2ccc(-c3nc4ccccn4c3NCc3ccccc3)cc2)c1	-0.8	1.1	1.1	97.6*	-7.2	70.8*	7.0
O=c1cc(-c2ccccc2)oc2ccc(Br)cc12	-0.1	4.6	0.8	98.8*	9.0	79.6*	39.1*
Oc1c(-c2cc(-c3ccco3)[nH]n2)ccc2ccccc12	0.2	2.5	-1.0	115.6*	-2.8	149.1*	13.2*
Cc1[nH]n(C(N)=S)c(=O)c1N=Nc1cccc(C(F)(F)F)c1	10.5	3.0	-3.1	143.3*	5.4	73.7*	21.3*
SMILES	MC4R antagonist	GAA850 FXN act	MC4R ag barr	AHR act	m5-HT2A agonist	AHR act cf	PXR counter
COc1ccc(NC(=O)Nc2ccc(F)cc2)c(C)c1	5.1	-0.3	-0.8	111.0*	0.8	11.1	25.4*
CC(=O)Nc1cccc(NC(=O)c2cccc3cccnc23)c1	20.1	-0.9	-0.5	123.9*	-1.6	100.9*	55.6*
CCOC(=O)N1CCN(C(=O)COC(=O)Cc2ccc(Cl)cc2)CC1	-1.0	-0.7	1.2	-1.3	-6.7	.	.
S=c1[nH]nc(-c2cc3c(s2)-c2ccccc2CC3)o1	3.5	1.1	-1.1	93.3*	-2.2	116.1*	23.0*
Oc1ccc(Cl)cc1/C=C/c1ccc2cccc(O)c2n1	7.1	0.6	-3.6	.	-3.0	.	.
COc1ccc(NC(=O)C(OC(=O)c2cnc(C)cn2)c2ccccc2)cc1Cl (stereo not given)	11.3	1.0	-2.4	6.7	-7.4	.	.
CN(C)c1ccc([C@@H]2[C@@H]([N+](=O)[O-])[C@H]3C=Cc4ccccc4N3[C@H]2C(=O)c2ccc(Cl)cc2)cc1	-1.5	-1.6	-2.0	107.1*	-1.8	97.9*	71.8*
Cn1c(CNc2ccc(Br)cc2)nc2ccccc21	2.9	4.1	-1.1	107.6*	-5.5	184.9*	48.1*
Cc1[nH][nH]c(=O)c1N=Nc1ccc(Br)c(Cl)c1	2.6	0.1	-2.7	85.3*	0.3	127.6*	10.8*
CC(C)CN(CC(C)C)C(=O)COn1nnc2ccc(S(=O)(=O)N3CCOCC3)cc21	-5.6	0.9	1.6	-0.8	7.0	.	.
CCn1c(SCC(=O)Nc2ccc3c(c2)OCO3)nc2ccccc21	-0.4	-1.6	1.2	93.0*	-0.1	32.7	82.3*
OCC[C@@H]1C[C@@H](O)[C@H](O)[C@]2(OCCCc3ccccc32)O1	4.1	-1.8	-1.1	-0.8	0.4	.	.
O=C1C(Cl)=C(NCC2CCCO2)C(=O)N1CCc1ccccc1 (stereo not given)	5.4	5.6	-0.3	92.4*	-0.7	90.8*	65.3*
Cc1ccc(/C=N/NC(=O)c2nn(C)cc2Cl)cc1	-8.3	5.9	0.1	10.1	2.7	.	.
CC(C)C[C@H]1COc2cc(N3CC[C@H](O)C3)ccc2S(=O)(=O)N1	.	.	.	.	-4.3	.	.
CCCCOC(=O)Nc1ccc(S(=O)(=O)Nc2ccc([N+](=O)[O-])cc2)cc1	20.1	-2.0	0.1	-0.7	7.4	.	.
COc1ccc(CN(C)CC(=O)Nc2cccc(S(=O)(=O)N(C)c3ccccc3)c2)c(OC)c1	7.5	3.6	1.4	-0.5	-3.5	.	.
Cc1ccc2nc3c(cc2c1)c(NC(=O)c1cccnc1)nn3C	-4.9	-0.5	-1.2	106.7*	2.7	118.0*	24.9*
O=[N+]([O-])c1ccccc1S(=O)(=O)Nc1cccnc1	4.8	0.1	-1.5	0.3	-3.4	.	.
S=c1[nH]c(-c2ccccc2)cn1/N=C/c1cccnc1	10.8	-1.2	2.0	81.9*	0.2	101.8*	16.9*
COc1ccc(CCN2Cc3c(N)cccc3C2=O)cc1OC	10.3	0.8	0.8	83.1*	2.9	1.2	12.3*
